Assay results reported in ChEMBL document CHEMBL5647682, “A selective PIKfyve inhibitor blocks PtdIns(3,5)P(2) production and disrupts endomembrane transport and retroviral budding” (EMBO Rep, 2008).
One block for each molecule: values may come before it. Calls of active or inactive are those of the source. No cut-off for these calls is given here.

How the values were obtained:
[1] = Effect on PtdIns(3,5)P2 production in [32p]pi labelled serum stimulated mouse NIH3T3 cells at 800 nM (reference value: 2219 +/- 71); assay type: functional
Outline: (§1)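 Sub-confluent NIH3T3 cells in 6 cm dishes, moved to phosphate-free medium and labelled with 0.3 mCi/ml 32Pi for 1 h, then treated with or without inhibitor for 20 min. Lysis in ice-cold 1 M HCl, scraping, lipid extraction and HPLC analysis of labelled phosphoinositides.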

[2] = Effect on PtdIns4P production in [32p]pi labelled serum stimulated mouse NIH3T3 cells at 800 nM (reference value: 212147 +/- 5485); assay type: functional; outline: as §1
[3] = test system: MDCK; test: Induction of swollen vesicle phenotype in MDCK cells at 800 nM incubated for 120 mins by time-lapse analysis; assay type: functional, cell-based; settings: Canis lupus familiaris
[4] = test system: NIH3T3; test: Induction of cell division in mouse NIH3T3 cells at 800 nM; assay type: functional, cell-based
[5] = test system: NIH3T3; test: Inhibition of cell growth in mouse NIH3T3 cells after 7 days; assay type: functional; settings: time 7 day
[6] = test system: NIH3T3; test: Induction of EEA1 localization in lumenal vesicles of mouse NIH3T3 cells at 800 nM incubated for 2 hrs; assay type: functional, cell-based
Outline: (§2)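 NIH3T3 cells on coverslips, untreated or given 800 nM compound for 2 h. Fixed in 4% paraformaldehyde, permeabilized in 0.2% Triton X-100, blocked in 2% BSA, then anti-EEA1 staining. Confocal single 0.4 μm optical sections, with phase image merged onto the fluorescence image.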

[7] = test system: NIH3T3; test: Inhibition of autophagy in mouse NIH3T3 cells transfected with GFP-tagged LC3 assessed as accumulation of LC3 in enlarged vesicles at 800 nM after 2 hrs; assay type: functional, cell-based
Outline: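 NIH3T3 cells transfected with GFP-LC3 (Lipofectamine 2000), examined 48 h post-transfection. Left untreated or treated 2 h with 800 nM compound, fixed in 4% paraformaldehyde, and GFP, phase and overlay images taken by confocal microscopy as 0.4 μm optical sections.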

[8] = test system: NIH3T3; test: Induction of swollen vesicle phenotype in mouse NIH3T3 cells incubated for 120 mins by time-lapse analysis; assay type: functional, cell-based; settings: NIH3T3, 2 h
Outline: (§3)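 Live imaging of NIH3T3 cells on glass-bottom dishes in phenol red-free DMEM/10% DCS at 37°C, 10% CO2. Cells given 800 nM compound and phase imaged for 120 min, frames every 10 s. Then washed, placed in drug-free medium and filmed a further 130 min.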

[9] = Effect on PtdIns(3,4)P2 production in [32p]pi labelled serum stimulated mouse NIH3T3 cells at 800 nM (reference value: 1366 +/- 44); assay type: functional; outline: as §1
[10] = test system: MEF; test: Induction of swollen vesicle phenotype in MEF cells at 800 nM incubated for 120 mins by time-lapse analysis; assay type: functional, cell-based; settings: Mus musculus
[11] = Selectivity ratio of IC50 for GST-tagged Ptdlns3p P110alpha (unknown origin) to IC50 for Saccharomyces cerevisiae GST-tagged PIKfyve
[12] = test system: MCF-10A; test: Induction of swollen vesicle phenotype in human MCF-10A cells at 800 nM incubated for 120 mins by time-lapse analysis; assay type: functional, cell-based
[13] = test system: NIH3T3; test: Induction of EGF localization in mouse NIH3T3 cells at 800 nM preincubated for 2 hrs followed by EGF stimulation and measured after 60 mins; assay type: functional, cell-based; settings: time 3.0 hrs
[14] = Effect on PtdIns3P production in [32p]pi labelled serum stimulated mouse NIH3T3 cells at 800 nM (reference value: 7685 +/- 307); assay type: functional; outline: as §1
[15] = Inhibition of mouse type 1 alpha PtdInsP
[16] = test system: NIH3T3; test: Inhibition of PKB phosphorylation at Ser473 residue in mouse NIH3T3 cells at 800 nM under serum starved condition; assay type: cell-based
Outline: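 NIH3T3 cells, 200,000 per well, grown in DMEM/10% donor calf serum, then held 18 h in 0.1% DCS. Pretreated 15 min with vehicle (DMSO), 800 nM inhibitor, 20 nM rapamycin or 10 μM LY294002, then left unstimulated or stimulated 15 min with 10% DCS. Lysates run on 10% SDS-PAGE, PVDF immunoblot with specific antibodies.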

[17] = test system: NIH3T3; test: Induction of swollen vesicle phenotype in mouse NIH3T3 cells at 800 nM incubated for 120 mins by time-lapse analysis; assay type: functional, cell-based; outline: as §3
[18] = test system: NIH3T3; test: Induction of EEA1 localization in vesicular structures of mouse NIH3T3 cells at 800 nM incubated for 2 hrs; assay type: functional, cell-based; outline: as §2
[19] = Effect on PtdIns(4,5)P2 production in [32p]pi labelled serum stimulated mouse NIH3T3 cells at 800 nM (reference value: 487335 +/- 641); assay type: functional; outline: as §1
[20] = Inhibition of Saccharomyces cerevisiae GST-tagged PIKfyve
[21] = test system: NIH3T3; test: Induction of CI-MPR localization in perinuclear vesicle of mouse NIH-3T3 at 800 nM incubated for 2 hrs; assay type: functional, cell-based
[22] = species on record: Homo sapiens; test: Inhibition of type 2 gamma PtdInsP (unknown origin) at 10 uM relative to control
[23] = test system: COS-7; test: Induction of swollen vesicle phenotype in african green monkey COS-7 cells at 800 nM incubated for 120 mins by time-lapse analysis; assay type: functional, cell-based; settings: Chlorocebus aethiops
[24] = target: Phosphatidylinositol 4,5-bisphosphate 3-kinase catalytic subunit alpha isoform (Homo sapiens, UniProt P42336); test: Inhibition of GST-tagged Ptdlns3p P110alpha (unknown origin) expressed in baculovirus infected insect cells incubated for 15 mins in presence of ATP
[25] = test system: COS-7; test: Induction of EGF localization in african green monkey COS7 cells at 800 nM preincubated for 2 hrs followed by EGF stimulation and measured after 60 mins; assay type: functional, cell-based; settings: Chlorocebus aethiops, time 3.0 hrs
[26] = test system: NIH3T3; test: Reversal of swollen vesicle phenotype in mouse NIH3T3 cells expressing Fab1 assessed as reduction in number of swollen vesicles at 800 nM incubated for 2 hrs by phase contrast microscopic analysis; assay type: functional; design: scale not given: the % may be the effect or the level left
[27] = target: 1-phosphatidylinositol 3-phosphate 5-kinase FAB1 (Saccharomyces cerevisiae (strain ATCC 204508 / S288c) (Baker's yeast), UniProt P34756); test: Inhibition of Saccharomyces cerevisiae GST-tagged Fab1 incubated for 15 mins in presence of ATP
[28] = test system: NIH3T3; test: Reversal of swollen vesicle phenotype in mouse NIH3T3 cells expressing Fab1 assessed as reduction in size of swollen vesicles at 800 nM incubated for 2 hrs by phase contrast microscopic analysis; assay type: functional, cell-based
[29] = test system: NIH3T3; settings: Mus musculus, dose 800.0 nM

1-phosphatidylinositol 3-phosphate 5-kinase FAB1, sequence (P34756 whole entry): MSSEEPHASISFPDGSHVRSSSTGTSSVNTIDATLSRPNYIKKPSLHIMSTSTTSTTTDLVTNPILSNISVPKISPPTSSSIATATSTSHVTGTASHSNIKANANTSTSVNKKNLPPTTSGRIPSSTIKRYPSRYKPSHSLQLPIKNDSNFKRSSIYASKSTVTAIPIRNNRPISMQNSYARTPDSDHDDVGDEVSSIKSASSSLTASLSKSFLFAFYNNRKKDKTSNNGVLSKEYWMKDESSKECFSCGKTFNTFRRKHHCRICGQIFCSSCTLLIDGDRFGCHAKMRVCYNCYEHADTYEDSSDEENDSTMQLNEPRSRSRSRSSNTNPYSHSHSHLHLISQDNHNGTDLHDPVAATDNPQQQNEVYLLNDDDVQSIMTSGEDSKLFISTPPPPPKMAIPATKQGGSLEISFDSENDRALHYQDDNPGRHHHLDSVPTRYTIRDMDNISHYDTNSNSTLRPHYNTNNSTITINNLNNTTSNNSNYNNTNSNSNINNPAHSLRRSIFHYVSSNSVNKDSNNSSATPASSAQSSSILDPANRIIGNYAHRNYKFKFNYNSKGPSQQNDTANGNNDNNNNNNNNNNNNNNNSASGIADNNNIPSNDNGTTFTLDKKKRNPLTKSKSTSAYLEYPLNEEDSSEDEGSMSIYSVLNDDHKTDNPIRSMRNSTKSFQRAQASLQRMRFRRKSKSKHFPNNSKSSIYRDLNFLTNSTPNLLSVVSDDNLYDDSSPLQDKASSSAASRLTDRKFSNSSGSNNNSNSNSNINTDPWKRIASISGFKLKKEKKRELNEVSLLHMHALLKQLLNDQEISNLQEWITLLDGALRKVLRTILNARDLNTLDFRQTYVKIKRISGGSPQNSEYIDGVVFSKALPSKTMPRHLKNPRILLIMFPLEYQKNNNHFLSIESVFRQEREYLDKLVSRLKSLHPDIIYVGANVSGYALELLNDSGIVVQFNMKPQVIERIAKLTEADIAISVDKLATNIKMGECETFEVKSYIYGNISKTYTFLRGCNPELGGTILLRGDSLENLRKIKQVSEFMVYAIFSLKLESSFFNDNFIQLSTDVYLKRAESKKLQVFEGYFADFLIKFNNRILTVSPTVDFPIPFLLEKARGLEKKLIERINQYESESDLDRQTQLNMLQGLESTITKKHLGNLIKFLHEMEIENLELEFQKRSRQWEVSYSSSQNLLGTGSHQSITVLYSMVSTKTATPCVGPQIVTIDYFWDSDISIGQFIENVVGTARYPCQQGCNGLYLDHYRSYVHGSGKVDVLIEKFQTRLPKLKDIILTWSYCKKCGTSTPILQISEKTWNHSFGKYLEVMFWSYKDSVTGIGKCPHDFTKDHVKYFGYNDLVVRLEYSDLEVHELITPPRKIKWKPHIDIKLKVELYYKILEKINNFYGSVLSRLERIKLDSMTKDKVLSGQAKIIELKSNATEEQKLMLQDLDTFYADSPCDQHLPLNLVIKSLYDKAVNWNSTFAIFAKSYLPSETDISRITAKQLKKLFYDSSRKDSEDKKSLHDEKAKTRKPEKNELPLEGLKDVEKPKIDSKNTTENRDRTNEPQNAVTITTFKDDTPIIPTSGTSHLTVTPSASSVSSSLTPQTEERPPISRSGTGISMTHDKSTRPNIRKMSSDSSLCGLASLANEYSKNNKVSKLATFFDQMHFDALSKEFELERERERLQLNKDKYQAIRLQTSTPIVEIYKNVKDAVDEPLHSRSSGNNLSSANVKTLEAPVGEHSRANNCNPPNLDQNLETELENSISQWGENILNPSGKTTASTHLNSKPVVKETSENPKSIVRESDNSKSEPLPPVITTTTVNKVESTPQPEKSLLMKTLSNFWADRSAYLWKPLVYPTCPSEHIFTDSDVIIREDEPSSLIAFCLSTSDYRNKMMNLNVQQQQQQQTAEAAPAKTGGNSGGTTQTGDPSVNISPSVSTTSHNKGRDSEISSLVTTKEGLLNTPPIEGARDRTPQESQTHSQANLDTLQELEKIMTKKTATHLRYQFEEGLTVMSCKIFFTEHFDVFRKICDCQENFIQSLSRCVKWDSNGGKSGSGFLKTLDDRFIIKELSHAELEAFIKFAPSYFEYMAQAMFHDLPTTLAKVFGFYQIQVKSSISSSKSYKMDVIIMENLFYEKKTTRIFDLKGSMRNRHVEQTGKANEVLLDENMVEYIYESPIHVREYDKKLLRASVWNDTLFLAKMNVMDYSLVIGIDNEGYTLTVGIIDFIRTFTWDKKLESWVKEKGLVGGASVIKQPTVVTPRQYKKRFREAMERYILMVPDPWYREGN
Phosphatidylinositol 4,5-bisphosphate 3-kinase catalytic subunit alpha isoform, sequence (P42336 whole entry, canonical isoform): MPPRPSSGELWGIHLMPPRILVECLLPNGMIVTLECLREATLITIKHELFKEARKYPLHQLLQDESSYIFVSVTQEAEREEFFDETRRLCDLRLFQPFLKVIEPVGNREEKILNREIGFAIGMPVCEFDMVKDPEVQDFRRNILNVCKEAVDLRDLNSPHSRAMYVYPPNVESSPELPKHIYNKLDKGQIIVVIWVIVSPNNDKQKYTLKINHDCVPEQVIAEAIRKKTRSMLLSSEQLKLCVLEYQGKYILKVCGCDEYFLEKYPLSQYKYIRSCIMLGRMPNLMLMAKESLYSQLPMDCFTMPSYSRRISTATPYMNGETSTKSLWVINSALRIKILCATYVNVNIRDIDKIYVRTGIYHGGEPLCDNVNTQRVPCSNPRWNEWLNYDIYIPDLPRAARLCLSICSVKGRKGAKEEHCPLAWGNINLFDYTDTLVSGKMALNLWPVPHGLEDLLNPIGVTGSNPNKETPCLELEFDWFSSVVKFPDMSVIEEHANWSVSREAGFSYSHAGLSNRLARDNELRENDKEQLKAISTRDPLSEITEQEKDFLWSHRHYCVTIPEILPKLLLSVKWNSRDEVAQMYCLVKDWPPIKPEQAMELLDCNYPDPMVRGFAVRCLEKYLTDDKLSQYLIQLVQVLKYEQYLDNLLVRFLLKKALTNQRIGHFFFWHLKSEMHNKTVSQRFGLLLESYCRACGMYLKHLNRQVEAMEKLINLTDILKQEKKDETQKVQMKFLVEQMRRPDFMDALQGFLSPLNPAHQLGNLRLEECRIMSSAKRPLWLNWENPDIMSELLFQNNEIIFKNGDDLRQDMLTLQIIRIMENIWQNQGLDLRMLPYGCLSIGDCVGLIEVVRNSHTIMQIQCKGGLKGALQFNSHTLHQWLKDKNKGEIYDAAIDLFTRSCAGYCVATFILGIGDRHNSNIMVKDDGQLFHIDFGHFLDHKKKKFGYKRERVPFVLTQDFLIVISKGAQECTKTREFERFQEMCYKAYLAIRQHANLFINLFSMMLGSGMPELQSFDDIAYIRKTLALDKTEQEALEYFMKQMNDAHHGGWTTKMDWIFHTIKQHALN

- Ratio IC50 [11]: 100
- IC50 [15]: > 2000 nM
- IC50 [20]: 33 nM
- inhibition [22]: inactive
- IC50 [24]: 3300 nM
- IC50 [27]: > 5000 nM
SMILES: Nc1ccc(C(=O)Nc2cccc(-c3nc(N4CCOCC4)c4oc5ncccc5c4n3)c2)cn1
- Activity [1]: 465
- Activity [2]: 194539
- Activity [3]: Active
- Activity [4]: inactive
- inhibition (INH) [5]: 25%
- Activity [6]: Active
- Activity [7]: Active
- EC50 [8]: 400 nM
- Activity [9]: 1319
- Activity [10]: Active
- Activity [12]: Active
- Activity [13]: Active
- Activity [14]: 7476
- inhibition [16]: inactive
- Activity [17]: Active
- Activity [18]: Active
- Activity [19]: 393289
- Activity [21]: Active
- Activity [23]: Active
- Activity [25]: Active
- Activity [26]: 50%
- Activity [28]: Active

- IC50 [27]: > 10000 nM
SMILES: Oc1cccc(-c2nc(N3CCOCC3)c3oc4ncccc4c3n2)c1 [PI-103]
- inhibition [29]: Active
